Where two headings read alike, the source gives them in different places. Blank lines part the entries; values can stand above or below the compound they belong to.
Columns and labels:
HepG2 cells = assay: DiI-LDL uptake assay; format: cell-based, human; details: 5 μmol/L, 24 h, then 20 μg/mL DiI-LDL 4 h, fold of vehicle
Method in brief: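 Washes: PBS/0.4% albumin ×2, PBS ×3. Isopropanol extraction 20 min RT; fluorescence ex 520/em 570 nm; residual cells lysed in 0.5 mol/L NaOH for protein determination.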

PCSK9 mRNA [1] = details: read-out: IC50 of decreasing PCSK9 mRNA level; cited from earlier work
[2] = 32 hypercholesterolemic patients, 3 months of treatment; cited from earlier work
[3] = cited from earlier work
[4] = In vivo cholesterol-lowering assay in HFD-induced hyperlipidemic hamsters; design: species or system Syrian hamster; details: 21 days, vs HFD control
Method in brief: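 Male Syrian hamsters (100–120 g) were acclimatized 7 days, then fed a high-fat diet (0.5% cholesterol) for 1 week. They were randomized to groups of n = 7. Test compound (30 mg/kg) or fenofibrate positive control (100 mg/kg) was given by daily oral gavage for 21 days; controls received 0.5% CMC-Na vehicle. After a 15 h fast, serum was taken under anesthesia and TC and LDL-C were measured by kit. Mean ± SEM.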

[5] = target: beta-1 adrenergic receptor (Homo sapiens, UniProt P08588); assay: Calcium mobilization assay, β1 adrenergic receptor antagonist activity; format: cell-based; details: HEK293 β1-AR/Gα16 cells
Chain of beta-1 adrenergic receptor (P08588 whole entry, species assumed): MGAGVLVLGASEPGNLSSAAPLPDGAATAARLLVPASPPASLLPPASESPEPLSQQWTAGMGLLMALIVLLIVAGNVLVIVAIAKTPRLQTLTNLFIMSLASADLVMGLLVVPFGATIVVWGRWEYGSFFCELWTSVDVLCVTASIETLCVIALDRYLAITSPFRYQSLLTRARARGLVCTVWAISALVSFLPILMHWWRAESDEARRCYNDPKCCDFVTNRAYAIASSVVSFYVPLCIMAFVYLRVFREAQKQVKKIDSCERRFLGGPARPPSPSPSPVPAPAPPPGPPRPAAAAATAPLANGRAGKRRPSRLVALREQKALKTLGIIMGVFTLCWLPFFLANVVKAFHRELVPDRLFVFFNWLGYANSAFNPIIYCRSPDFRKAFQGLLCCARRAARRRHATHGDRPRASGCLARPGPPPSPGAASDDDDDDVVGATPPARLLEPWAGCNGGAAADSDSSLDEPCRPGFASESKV
Method in brief: (§1)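 HEK293 cells stably co-expressing the receptor and Gα16 were seeded in 96-well plates and grown 24 h. Cells were loaded with 2 μmol/L Fluo-4 AM in HBSS (pH 7.4, BSA 5 g/L, sulfinpyrazone 250 μmol/L) at 37 °C for 45 min. Test compound was added for 10 min at RT, then the respective agonist. Calcium signal was read at ex 485/em 525 nm. IC50 came from nonlinear-regression dose–response curves.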

dopamine D1 = dopamine D1 (Homo sapiens, UniProt P21728); assay: Calcium mobilization assay, dopamine D1 antagonist activity; format: cell-based; details: HEK293 D1/Gα16 cells
Chain of dopamine D1 (P21728 whole entry): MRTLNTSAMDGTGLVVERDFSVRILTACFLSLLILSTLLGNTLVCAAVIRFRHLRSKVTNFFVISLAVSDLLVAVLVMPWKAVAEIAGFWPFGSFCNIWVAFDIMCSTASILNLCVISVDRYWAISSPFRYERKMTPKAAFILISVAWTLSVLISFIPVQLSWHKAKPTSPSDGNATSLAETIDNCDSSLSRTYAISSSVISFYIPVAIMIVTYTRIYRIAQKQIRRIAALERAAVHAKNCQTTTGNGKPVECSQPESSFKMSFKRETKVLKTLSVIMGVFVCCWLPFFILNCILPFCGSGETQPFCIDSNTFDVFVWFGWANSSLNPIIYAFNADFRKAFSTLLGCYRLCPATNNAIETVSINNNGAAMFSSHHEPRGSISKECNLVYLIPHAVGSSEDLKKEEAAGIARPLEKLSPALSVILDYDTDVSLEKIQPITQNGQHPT
Method in brief: as §1

dopamine D2 = dopamine D2 (Homo sapiens, UniProt P14416); assay: Calcium mobilization assay, dopamine D2 antagonist activity; format: cell-based; details: HEK293 D2/Gα16 cells
Chain of dopamine D2 (P14416 whole entry): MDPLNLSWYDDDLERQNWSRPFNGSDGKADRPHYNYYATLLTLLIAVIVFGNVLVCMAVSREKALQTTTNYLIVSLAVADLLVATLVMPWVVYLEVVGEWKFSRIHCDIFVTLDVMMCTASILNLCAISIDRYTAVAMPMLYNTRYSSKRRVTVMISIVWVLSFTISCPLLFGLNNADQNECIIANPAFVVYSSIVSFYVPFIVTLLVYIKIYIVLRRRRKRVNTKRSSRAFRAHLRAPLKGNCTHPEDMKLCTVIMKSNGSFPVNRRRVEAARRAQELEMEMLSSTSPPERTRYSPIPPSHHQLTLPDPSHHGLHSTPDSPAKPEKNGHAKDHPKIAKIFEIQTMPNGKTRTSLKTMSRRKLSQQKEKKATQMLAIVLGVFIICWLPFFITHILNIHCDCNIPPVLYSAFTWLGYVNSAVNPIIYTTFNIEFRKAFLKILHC
Method in brief: as §1

[6] = target: serotonin 5-HT1B receptor (Homo sapiens, UniProt P28222); assay: Whole-cell binding assay, 5-HT1B
Chain of serotonin 5-HT1B receptor (P28222 whole entry): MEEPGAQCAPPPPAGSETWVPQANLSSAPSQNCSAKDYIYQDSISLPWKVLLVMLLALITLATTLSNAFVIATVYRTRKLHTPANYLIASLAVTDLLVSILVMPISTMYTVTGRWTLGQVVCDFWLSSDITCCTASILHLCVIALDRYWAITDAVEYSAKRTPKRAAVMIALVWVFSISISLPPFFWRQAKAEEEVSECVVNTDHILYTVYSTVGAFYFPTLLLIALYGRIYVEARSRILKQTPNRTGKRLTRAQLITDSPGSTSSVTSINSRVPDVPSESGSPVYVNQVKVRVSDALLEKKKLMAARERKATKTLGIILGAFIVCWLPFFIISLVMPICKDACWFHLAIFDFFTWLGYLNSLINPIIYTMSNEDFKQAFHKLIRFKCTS
Method in brief: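 CHO-K1 cells stably expressing 5-HT1B were seeded at 3 × 10⁴ cells/well and assayed 24 h later. Cells were incubated overnight at 4 °C with 1 nmol/L ³H-GR125743 or ³H-mesulergine plus unlabeled test compound (1.28 nmol/L–100 μmol/L). They were then washed with ice-cold PBS and lysed (PBS, 20 mmol/L Tris-HCl, 1% Triton X-100, pH 7.4). Bound radioactivity was scintillation-counted, and IC50 came from nonlinear regression.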

[7] = Pharmacokinetic profiles in male hamsters; format: in vivo; details: hamster, serum
Method in brief: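 Male hamsters, n = 3 per group, received test compound either at 20 mg/kg by oral gavage in 0.5% CMC-Na or at 10 mg/kg i.v. in 5% DMSO/10% cremophor EL/85% saline. Blood was drawn at 0, 0.5, 1, 2, 4, 6, 8, 10, 12 and 24 h, and serum was separated at 4000×g for 10 min. Serum levels were measured by LC/MS/MS. Parameters are averages of three runs.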

LDLR = assay: Western blot analysis of LDLR expression in HepG2 cells; format: cell-based, human; details: 5 μmol/L, 24 h
hERG channel = hERG channel (Homo sapiens, UniProt Q12809); assay: hERG testing; format: cell-based
Chain of hERG channel (Q12809 whole entry): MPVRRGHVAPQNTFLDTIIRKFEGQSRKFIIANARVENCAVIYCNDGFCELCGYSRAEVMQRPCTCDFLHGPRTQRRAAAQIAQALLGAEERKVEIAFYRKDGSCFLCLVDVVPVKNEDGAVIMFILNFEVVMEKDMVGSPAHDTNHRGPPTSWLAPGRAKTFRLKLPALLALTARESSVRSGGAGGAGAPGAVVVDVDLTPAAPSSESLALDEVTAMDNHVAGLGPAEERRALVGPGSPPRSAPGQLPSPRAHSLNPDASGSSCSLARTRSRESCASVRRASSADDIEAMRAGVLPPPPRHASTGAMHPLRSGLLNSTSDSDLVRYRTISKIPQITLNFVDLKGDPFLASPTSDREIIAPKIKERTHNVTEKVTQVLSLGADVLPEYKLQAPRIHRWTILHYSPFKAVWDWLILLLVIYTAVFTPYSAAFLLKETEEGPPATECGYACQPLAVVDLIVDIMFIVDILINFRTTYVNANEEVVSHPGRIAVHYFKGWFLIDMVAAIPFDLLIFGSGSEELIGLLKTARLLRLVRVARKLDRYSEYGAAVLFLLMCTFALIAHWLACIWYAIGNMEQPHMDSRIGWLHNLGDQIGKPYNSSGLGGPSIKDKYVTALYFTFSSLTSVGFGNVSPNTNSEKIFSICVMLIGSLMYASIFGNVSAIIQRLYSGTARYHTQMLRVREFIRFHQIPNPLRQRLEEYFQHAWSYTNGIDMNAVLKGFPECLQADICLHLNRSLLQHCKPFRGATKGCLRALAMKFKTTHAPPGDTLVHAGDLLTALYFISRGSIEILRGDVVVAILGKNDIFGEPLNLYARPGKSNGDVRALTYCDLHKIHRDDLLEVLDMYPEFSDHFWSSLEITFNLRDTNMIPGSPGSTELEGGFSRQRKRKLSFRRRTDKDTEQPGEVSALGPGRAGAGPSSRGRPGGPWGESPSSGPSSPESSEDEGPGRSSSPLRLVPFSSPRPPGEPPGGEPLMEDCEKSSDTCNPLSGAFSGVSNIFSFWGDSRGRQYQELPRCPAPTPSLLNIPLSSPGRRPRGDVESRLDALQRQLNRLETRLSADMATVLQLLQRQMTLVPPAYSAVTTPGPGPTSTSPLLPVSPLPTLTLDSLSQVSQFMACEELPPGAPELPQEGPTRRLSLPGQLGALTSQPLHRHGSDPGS
Method in brief: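 FluxOR thallium-flux assay in CHO-hERG-ZG cells kept under G418 and hygromycin B (100 μg/mL each). Cells were plated and held 30 min at RT in the dark, then 16–18 h at 37 °C. Dye loading ran 90 min at RT in the dark, then the medium was swapped for assay buffer and compound added for 20 min at RT in the dark. Fluorescence was recorded every 2 s to 10 s; stimulus buffer was added at 10 s, then recording continued every 1 s to 180 s.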

PCSK9 = PCSK9 ELISA in HepG2 cells; format: cell-based, human; details: read-out: IC50 of PCSK9 protein expression, 24 h
PCSK9 mRNA [8] = assay: Real-time PCR of PCSK9 mRNA in HepG2 cells; format: cell-based; details: Homo sapiens, HepG2, 24 h, read-out: IC50 of PCSK9 mRNA expression

IC50 [5]: ~100 µM
IC50 (dopamine D1): 2.35 ± 0.07 µM
IC50 (dopamine D2): ~50 µM
IC50 [6]: > 100 µM
SMILES: COc1ccc2c(c1)c1c(n2CO)CN2CCc3cc(OC)c(OCC(F)(F)F)cc3C2C1 (centres unmarked) [Compound 21, (3,12-Dimethoxy-2-(2,2,2-trifluoroethoxy)-5,6,14,14a-tetrahydroindolo[3′,2′:4,5]pyrido[2,1-a]isoquinolin-9(8H)-yl)methanol]
DiI-LDL uptake rate (compared to vehicle, mean±SEM) (HepG2 cells): 1.45±0.04^∗∗

IC50 [5]: ≥ 100 µM
IC50 (dopamine D1): ~100 µM
IC50 (dopamine D2): ≥ 100 µM
IC50 [6]: 13.4 ± 0.51 µM
AUC(0-inf) ([7]; iv, 10 mg/kg): 2090 ng·h/mL
MRT ([7]; iv, 10 mg/kg): 4.13 h
clearance ([7]; iv, 10 mg/kg): 84.1 mL/min/kg
half-life ([7]; iv, 10 mg/kg): 217 min
bioavailability ([7]; oral, 20 mg/kg): 21.9%
AUC(0-inf) ([7]; po, 20 mg/kg): 1000 ng·h/mL
Cmax ([7]; po, 20 mg/kg): 169 ng/mL
MRT ([7]; po, 20 mg/kg): 10.3 h
half-life ([7]; po, 20 mg/kg): 381 min
IC50 (PCSK9): 1340 nM
IC50 (PCSK9 mRNA [8]): 1100 nM
SMILES: COc1ccc2c(c1)c1c(n2CO)CN2CCc3cc(OCc4ccccc4)c(OC)cc3C2C1 (centres unmarked) [Compound 22, (3-(Benzyloxy)-2,12-dimethoxy-5,6,14,14a-tetrahydroindolo[3′,2′:4,5]pyrido[2,1-a]isoquinolin-9(8H)-yl)methanol]
reduction in serum LDL-C ([4]; 30 mg/kg oral gavage daily): 41.4%
reduction in serum TC ([4]; 30 mg/kg oral gavage daily): 36.7%
LDLR expression compared to DMSO (LDLR): 2.06 fold
IC50 (hERG channel): 7.99 µM

The next lines start with the compound.

SMILES: COc1ccc2cc3[n+](cc2c1OC)CCc1cc2c(cc1-3)OCO2 [Berberine]
DiI-LDL uptake rate (compared to vehicle, mean±SEM) (HepG2 cells): 1.38±0.03
IC50 (PCSK9 mRNA [1]): 8.04 µM
reduction of LDL-C [2]: 25%
reduction of serum total cholesterol (TC) [2]: 29%
bioavailability (F) [3]: < 1%
oral bioavailability [3]: ~0%

SMILES: CC(C)OC(=O)C(C)(C)Oc1ccc(C(=O)c2ccc(Cl)cc2)cc1 [fenofibrate, reference compound]
decrease of serum LDL-C ([4]; p.o. 100 mg/kg daily): 79.4%
decrease of serum TC ([4]; p.o. 100 mg/kg daily): 71.3%

SMILES: COc1ccc2c(c1)c1c(n2CO)CN2CCc3cc(OC)c(OCc4ccc(F)cc4)cc3C2C1 (centres unmarked) [Compound 18, (2-((4-Fluorobenzyl)oxy)-3,12-dimethoxy-5,6,14,14a-tetrahydroindolo[3′,2′:4,5]pyrido[2,1-a]isoquinolin-9(8H)-yl)methanol]
IC50 [5]: ~100 µM
IC50 (dopamine D1): 1.71 ± 0.1 µM
IC50 (dopamine D2): > 100 µM
IC50 [6]: > 100 µM

SMILES: COc1cc2c(cc1OCc1ccccc1F)C1Cc3c(n(CO)c4ccccc34)CN1CC2 (centres unmarked) [Compound 8, (2-((2-Fluorobenzyl)oxy)-3-methoxy-5,6,14,14a-tetrahydroindolo[3′,2′:4,5]pyrido[2,1-a]isoquinolin-9(8H)-yl)methanol]
DiI-LDL uptake rate (compared to vehicle, mean±SEM) (HepG2 cells): 1.04±0.04
IC50 [5]: > 100 µM
IC50 (dopamine D1): 5.56 ± 0.08 µM
IC50 (dopamine D2): 17.9 ± 0.86 µM
IC50 [6]: 47.2 ± 1.22 µM

Source: article PMC6900552 (Acta Pharmaceutica Sinica. B, 2019)
